≈ marks a conversion by molar mass, not a printed value.
Key:
[1] = molecular target: T1, Nuclear receptor subfamily 1 group I member 2 (Homo sapiens, UniProt O75469); experiment: Agonist activity at human PXR
T1 sequence (O75469 whole entry): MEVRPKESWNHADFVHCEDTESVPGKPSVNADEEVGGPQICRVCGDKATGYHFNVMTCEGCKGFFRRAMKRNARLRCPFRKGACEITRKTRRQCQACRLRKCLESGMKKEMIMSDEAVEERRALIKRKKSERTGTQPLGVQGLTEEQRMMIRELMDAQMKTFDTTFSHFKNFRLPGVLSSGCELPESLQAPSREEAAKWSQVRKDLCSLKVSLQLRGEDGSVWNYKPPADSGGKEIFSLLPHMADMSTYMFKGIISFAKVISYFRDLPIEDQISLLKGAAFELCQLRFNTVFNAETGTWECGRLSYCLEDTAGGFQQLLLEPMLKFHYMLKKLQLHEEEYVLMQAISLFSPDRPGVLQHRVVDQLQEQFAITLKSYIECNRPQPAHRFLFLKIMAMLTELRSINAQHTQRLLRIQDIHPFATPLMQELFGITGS

[2] = Aqueous solubility of compound; conditions: buffer
[3] = molecular target: T2, Calcium-dependent protein kinase 4 (Plasmodium falciparum (isolate 3D7), UniProt Q8IBS5); experiment: Binding affinity to CDPK4 in Plasmodium falciparum 3D7 blood stage extract incubated for 1 hr in presence of ATP-competitive kinase inhibitor by kinobeads based pull down assay; conditions: read-out: Kd(app)
T2 sequence (Q8IBS5 whole entry): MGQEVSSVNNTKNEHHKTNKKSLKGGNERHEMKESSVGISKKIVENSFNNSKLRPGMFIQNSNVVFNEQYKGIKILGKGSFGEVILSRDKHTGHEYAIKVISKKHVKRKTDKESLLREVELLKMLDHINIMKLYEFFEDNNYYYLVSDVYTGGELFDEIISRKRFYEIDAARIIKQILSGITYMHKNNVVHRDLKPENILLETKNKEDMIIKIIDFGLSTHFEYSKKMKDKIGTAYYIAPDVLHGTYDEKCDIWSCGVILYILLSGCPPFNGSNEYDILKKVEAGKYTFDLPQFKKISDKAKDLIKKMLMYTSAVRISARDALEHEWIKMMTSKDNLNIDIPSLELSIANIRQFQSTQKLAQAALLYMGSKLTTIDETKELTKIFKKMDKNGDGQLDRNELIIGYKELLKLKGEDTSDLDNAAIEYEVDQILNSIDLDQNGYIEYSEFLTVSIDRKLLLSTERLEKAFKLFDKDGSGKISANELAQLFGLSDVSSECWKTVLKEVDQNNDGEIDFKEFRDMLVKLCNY
In short: (§1)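 Chemoproteomic competition used kinobeads or Sepharose beads derivatized with ligand at 1 mM. Free compound was tested at six concentrations between 0.08 and 20 μM, in two independent experiments. Proteins were SP3-digested, TMT 10-plex labelled and measured by LC-MS/MS. IC50s came from competition curves, and apparent Kd was corrected for protein depletion by the beads.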

[4] = tested on: Plasmodium falciparum; experiment: Antiplasmodial activity against […] of Plasmodium falciparum NF54 assessed as reduction in male gametocytes activation preincubated for 48 hrs followed by gametocytes activation and measured after 24 hrs by fluorescence based automated inverted microscopic analysis; type: functional, organism-based
In short: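 Gametocyte activation was triggered by reduced temperature and ookinete medium containing xanthurenic acid. Male exflagellation centres were detected from a 10-frame video, scoring pixel changes caused by flagellar movement shifting surrounding cells.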

[5] = tested on: Plasmodium falciparum; experiment: (§2) Antiplasmodial activity against Plasmodium falciparum 3D7A asexual erythrocytic stage assessed as reduction in [3H]hypoxanthine incorporation preincubated for 72 hrs followed by [3H]hypoxanthine addition and measured after 24 hrs by microbeta scintillation counting method; type: functional, organism-based
[6] = Binding affinity to GSK3 in Plasmodium falciparum 3D7 blood stage extract incubated for 1 hr in presence of ATP-competitive kinase inhibitor by kinobeads based pull down assay; conditions: read-out: Kd(app)
In short: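 The free compound competed over six concentrations from 0.08 to 20 μM. Proteins were digested by a modified SP3 protocol, labelled with TMT 10-plex and quantified by LC-MS/MS. Apparent Kd was derived from IC50 corrected for bead depletion. Two independent experiments were run.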

[7] = tested on: Plasmodium falciparum; experiment: Antiplasmodial activity against Plasmodium falciparum 3D7A erythrocytic stage assessed as reduction in [3H]hypoxanthine incorporation preincubated for 24 hrs followed by [3H]hypoxanthine addition and measured after 24 hrs by microbeta scintillation counting method; type: functional, organism-based
In short: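 Nine threefold serial dilutions from 5 μM top concentration. Incubated 24 h at 37 °C under 5% CO2/5% O2/90% N2, then 0.2 μCi [3H]-hypoxanthine per well for another 24 h. Cells harvested on glass fibre filters and counted. Data normalized to compound-free parasitized RBCs; IC50 fitted.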

[8] = Lipophilicity, LogD of compound by reverse phase HPLC analysis
[9] = tested on: Plasmodium falciparum; experiment: as §2, with “3D7A harboring with PKG T618Q mutant” for “3D7A”, “48” for “72”; type: functional, organism-based
[10] = molecular target: T3, Amine oxidase [flavin-containing] A (Homo sapiens, UniProt P21397); experiment: Inhibition of human MAO-A
T3 sequence (P21397 whole entry): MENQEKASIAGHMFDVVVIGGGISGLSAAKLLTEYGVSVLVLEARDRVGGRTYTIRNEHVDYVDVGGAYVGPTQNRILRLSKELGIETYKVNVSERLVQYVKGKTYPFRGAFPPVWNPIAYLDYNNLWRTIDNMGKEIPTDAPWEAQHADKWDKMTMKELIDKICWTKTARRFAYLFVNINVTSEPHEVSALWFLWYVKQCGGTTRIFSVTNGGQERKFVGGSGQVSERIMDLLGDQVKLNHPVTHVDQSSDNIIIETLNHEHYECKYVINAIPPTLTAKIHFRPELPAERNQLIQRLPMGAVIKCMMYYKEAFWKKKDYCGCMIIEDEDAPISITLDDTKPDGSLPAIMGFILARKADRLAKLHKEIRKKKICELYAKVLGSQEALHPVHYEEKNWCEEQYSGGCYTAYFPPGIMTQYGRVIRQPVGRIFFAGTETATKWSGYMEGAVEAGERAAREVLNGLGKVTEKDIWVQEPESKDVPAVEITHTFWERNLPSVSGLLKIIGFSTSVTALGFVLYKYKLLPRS

[11] = Binding affinity to zinc finger (CCCH type) protein in Plasmodium falciparum 3D7 blood stage extract incubated for 1 hr by kinobeads based pull down assay; conditions: read-out: Kd(app)
[12] = molecular target: cGMP-inhibited 3',5'-cyclic phosphodiesterase 3A (Homo sapiens, UniProt Q14432); experiment: Inhibition of PDE3A (unknown origin)
Sequence of cGMP-inhibited 3',5'-cyclic phosphodiesterase 3A (Q14432 whole entry): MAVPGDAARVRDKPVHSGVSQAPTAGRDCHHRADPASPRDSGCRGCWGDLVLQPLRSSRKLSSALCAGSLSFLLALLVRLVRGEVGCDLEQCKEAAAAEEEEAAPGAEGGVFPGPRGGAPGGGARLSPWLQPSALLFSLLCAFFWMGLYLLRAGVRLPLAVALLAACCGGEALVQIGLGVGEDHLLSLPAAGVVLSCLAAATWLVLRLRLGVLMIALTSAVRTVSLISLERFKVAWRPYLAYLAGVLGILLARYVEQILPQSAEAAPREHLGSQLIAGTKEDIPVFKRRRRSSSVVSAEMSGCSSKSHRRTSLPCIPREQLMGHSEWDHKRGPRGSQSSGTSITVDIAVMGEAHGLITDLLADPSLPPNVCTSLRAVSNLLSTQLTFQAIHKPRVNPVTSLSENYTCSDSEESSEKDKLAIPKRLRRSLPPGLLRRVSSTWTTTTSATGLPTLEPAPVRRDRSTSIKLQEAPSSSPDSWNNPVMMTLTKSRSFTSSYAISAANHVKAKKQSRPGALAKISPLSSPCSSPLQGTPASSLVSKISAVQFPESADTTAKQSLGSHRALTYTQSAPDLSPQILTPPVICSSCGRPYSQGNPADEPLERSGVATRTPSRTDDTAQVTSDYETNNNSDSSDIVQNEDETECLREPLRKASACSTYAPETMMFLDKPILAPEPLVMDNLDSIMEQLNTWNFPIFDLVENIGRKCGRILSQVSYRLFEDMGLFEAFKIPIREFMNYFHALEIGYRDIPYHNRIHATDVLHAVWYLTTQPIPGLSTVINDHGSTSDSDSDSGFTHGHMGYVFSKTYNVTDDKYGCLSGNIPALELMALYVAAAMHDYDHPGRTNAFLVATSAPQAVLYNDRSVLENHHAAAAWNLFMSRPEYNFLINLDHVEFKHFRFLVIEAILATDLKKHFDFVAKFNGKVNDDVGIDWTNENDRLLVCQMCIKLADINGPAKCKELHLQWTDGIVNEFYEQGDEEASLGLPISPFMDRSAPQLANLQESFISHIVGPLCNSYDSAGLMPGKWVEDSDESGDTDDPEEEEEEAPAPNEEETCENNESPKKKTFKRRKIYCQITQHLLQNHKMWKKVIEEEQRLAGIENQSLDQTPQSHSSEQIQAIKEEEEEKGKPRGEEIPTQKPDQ

[13] = Clearance in mouse liver microsomes at 0.5 uM measured up to 45 mins in presence of NADPH by HPLC-MS/MS analysis; type: ADME, Microsome
[14] = Clearance in human liver microsomes at 0.5 uM measured up to 45 mins in presence of NADPH by HPLC-MS/MS analysis; type: ADME, Microsome
[15] = molecular target: Calcium-dependent protein kinase 1 (Plasmodium falciparum, UniProt P62344); experiment: Binding affinity to CDPK1 in Plasmodium falciparum 3D7 blood stage extract incubated for 1 hr by kinobeads based pull down assay; conditions: read-out: Kd(app); in short: as §1
Sequence of Calcium-dependent protein kinase 1 (P62344 whole entry): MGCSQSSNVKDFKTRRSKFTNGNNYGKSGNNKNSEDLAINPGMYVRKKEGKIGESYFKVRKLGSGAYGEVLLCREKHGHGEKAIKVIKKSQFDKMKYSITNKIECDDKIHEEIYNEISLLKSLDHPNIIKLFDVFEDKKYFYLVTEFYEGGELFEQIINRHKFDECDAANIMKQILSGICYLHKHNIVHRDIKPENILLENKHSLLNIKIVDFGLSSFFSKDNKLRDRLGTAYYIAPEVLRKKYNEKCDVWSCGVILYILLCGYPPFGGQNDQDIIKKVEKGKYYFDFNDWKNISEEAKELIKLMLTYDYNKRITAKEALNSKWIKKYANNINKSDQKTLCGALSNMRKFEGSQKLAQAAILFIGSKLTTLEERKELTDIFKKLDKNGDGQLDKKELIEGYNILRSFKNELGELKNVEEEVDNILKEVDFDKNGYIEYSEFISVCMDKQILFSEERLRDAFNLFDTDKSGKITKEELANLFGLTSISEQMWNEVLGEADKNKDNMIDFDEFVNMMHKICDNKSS

[16] = Permeability of compound by PAMPA
[17] = molecular target: Beta-2 adrenergic receptor (Homo sapiens, UniProt P07550); experiment: Agonist activity at human beta2 adrenoceptor
Sequence of Beta-2 adrenergic receptor (P07550 whole entry): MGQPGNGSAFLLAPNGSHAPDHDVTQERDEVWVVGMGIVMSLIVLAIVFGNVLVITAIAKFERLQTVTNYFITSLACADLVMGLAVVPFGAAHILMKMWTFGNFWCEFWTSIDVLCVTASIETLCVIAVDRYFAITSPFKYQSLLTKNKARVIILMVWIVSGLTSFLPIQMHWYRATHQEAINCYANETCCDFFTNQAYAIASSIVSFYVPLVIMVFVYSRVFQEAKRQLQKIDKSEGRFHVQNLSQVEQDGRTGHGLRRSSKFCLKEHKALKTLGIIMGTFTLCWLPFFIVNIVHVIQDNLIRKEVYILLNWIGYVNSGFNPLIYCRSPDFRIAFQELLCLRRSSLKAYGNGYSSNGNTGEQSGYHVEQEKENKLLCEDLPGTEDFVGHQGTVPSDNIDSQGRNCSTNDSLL

## Cc1cc(Nc2nccc(-c3sc(C4CCNCC4)nc3-c3ccc(F)cc3)n2)ccn1
[1]
  EC50: > 50000 nM
[2]
  solubility: 410 µM (≈ 183 µg/mL)
[3]
  Kd: 50 nM
[4]
  EC50: 300 nM
[5]
  EC50: 90 nM
[6]
  Kd: 90 nM
[7]
  EC50: 160 nM
[8]
  chromatographic logD: 2.54
[9]
  EC50: 150 nM
[10]
  IC50: > 100000 nM
[11]
  Kd: 3900 nM
[12]
  IC50: > 100000 nM
[13]
  CLH: 1.62 mL/min/g
[14]
  CLH: 0.96 mL/min/g
[15]
  Kd: 50 nM
[16]
  Papp: 21 ×10⁻⁶ cm/s
[17]
  EC50: > 100000 nM

Source: ChEMBL document CHEMBL4414601 (J Med Chem, 2019)
